Reference: ChEMBL document CHEMBL1129963, “Sulfonimidamide analogs of oncolytic sulfonylureas” (J Med Chem, 1997)
In brackets after ≈: the same amount, converted by molar mass.

Assays:
Mus musculus [1] = assay: In vivo antitumor activity against subaxillary implanted 6C3HED lymphosarcoma implanted in C3H mice at a dose of 300 mg/kg administered perorally daily for a period of 8 days.; type: functional; settings: 192 h, route oral
Summary of the method: (§1)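 6C3HED lymphosarcoma was carried in C3H mice. Compound was dosed at the stated route and schedule for 8 days (daily, twice daily, or days 1, 3, 5, 7) and tumor growth inhibition was scored against controls. The table value is the lowest dose giving >80% inhibition, or the highest dose tested. Deaths per group were recorded.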

CCRF-CEM = assay: In vitro cytotoxicity against CCRF-CEM cells; type: functional, cell-based; settings: Homo sapiens
Summary of the method: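 CCRF-CEM cells were grown in culture for 72 h with compound. The value is the concentration that inhibited growth to 50% of control growth.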

Mus musculus [2] = assay: In vivo antitumor activity against subaxillary implanted 6C3HED lymphosarcoma implanted in C3H mice at a dose of 150 mg/kg administered perorally twice daily for a period of 8 days.; type: functional; settings: Mus musculus, 6C3HED, po, 192 h; summary of the method: as §1
Mus musculus [3] = assay: In vivo antitumor activity against subaxillary implanted 6C3HED lymphosarcoma implanted in C3H mice at a dose of 300 mg/kg administered perorally twice daily for a period of 8 days.; type: functional; settings: 192 h, route oral; summary of the method: as §1
Mus musculus [4] = assay: (§2) Metabolic breakdown to the o-sulfate of p-chloroaniline (2-amino-5-chlorophenyl sulfate) by giving 100 mg/kg oral doses of the compound; type: functional
Summary of the method: (§3)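 Groups of two to four mice received single 100 mg/kg oral doses of each compound. Urine was pooled over 0-24 h, and the 2-amino-5-chlorophenyl sulfate excreted in 24 h per mouse was quantified as the marker of p-chloroaniline release.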

[5] = as §2; type: ADME, organism-based; parameters: dose 100 mg/kg, route oral; settings: in vivo; summary of the method: as §3
Mus musculus [6] = assay: In vivo antitumor activity of compound against subaxillary implanted 6C3HED lymphosarcoma implanted in C3H mice at a dose of 150 mg/kg administered intraperitoneally daily for a period of 8 days.; type: functional; settings: ip, 192 h, route intraperitoneal; summary of the method: as §1
Mus musculus [7] = assay: In vivo antitumor activity of compound against subaxillary implanted 6C3HED lymphosarcoma implanted in C3H mice at a dose of 300 mg/kg administered intraperitoneally daily for a period of 8 days.; type: functional; settings: ip, 192 h, route intraperitoneal; summary of the method: as §1
Mus musculus [8] = assay: In vivo antitumor activity of compound against subaxillary implanted 6C3HED lymphosarcoma implanted in C3H mice at a dose of 50 mg/kg administered perorally twice daily for a period of 8 days.; type: functional; settings: 192 h, route oral; summary of the method: as §1
Mus musculus [9] = assay: In vivo antitumor activity of compound against subaxillary implanted 6C3HED lymphosarcoma implanted in C3H mice at a dose of 4.0 mg/kg administered intraperitoneally twice daily for a period of 8 days.; type: functional; settings: ip, 192 h, route intraperitoneal; summary of the method: as §1
Mus musculus [10] = assay: In vivo antitumor activity of compound against subaxillary implanted 6C3HED lymphosarcoma implanted in C3H mice at a dose of 150 mg/kg administered perorally daily for a period of 8 days.; type: functional; settings: 192 h, route oral; summary of the method: as §1
Mus musculus [11] = assay: (§4) In vivo antitumor activity of compound against subaxillary implanted 6C3HED lymphosarcoma implanted in C3H mice at a dose of 25 mg/kg administered perorally twice daily for a period of 8 days.; type: functional; settings: 192 h, route oral; summary of the method: as §1
Mus musculus [12] = assay: In vivo antitumor activity of compound against subaxillary implanted 6C3HED lymphosarcoma implanted in C3H mice at a dose of 19 mg/kg administered perorally on days 1, 3, 5, 7; type: functional; settings: route oral; summary of the method: as §1
Mus musculus [13] = assay: as §4; type: functional; settings: route oral
Summary of the method: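 Oral dosing twice daily for 8 days in C3H mice bearing 6C3HED lymphosarcoma. Read-out is percent tumor growth inhibition relative to controls, with deaths per group also recorded. The full in vivo protocol is given in an earlier report.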

Mus musculus [14] = assay: In vivo antitumor activity of compound against subaxillary implanted 6C3HED lymphosarcoma implanted in C3H mice at a dose of 150 mg/kg administered perorally twice daily for a period of 8 days; Toxic; type: functional, organism-based; parameters: dose 150 mg/kg; summary of the method: as §1
Mus musculus [15] = assay: In vivo antitumor activity of compound against subaxillary implanted 6C3HED lymphosarcoma implanted in C3H mice at a dose of 25 mg/kg administered perorally daily for a period of 8 days.; type: functional; settings: 192 h, route oral; summary of the method: as §1
Mus musculus [16] = assay: In vivo antitumor activity of compound against subaxillary implanted 6C3HED lymphosarcoma implanted in C3H mice at a dose of 243 mg/kg administered intraperitoneally daily for a period of 8 days.; type: functional; settings: ip, 192 h, route intraperitoneal; summary of the method: as §1

| Compound | IC50 (CCRF-CEM) | inhibition in vivo at 300 mg/kg (Mus musculus [3]) | also measured |
| --- | --- | --- | --- |
| CCCN[S+]([O-])(=NC(=O)Nc1ccc(Cl)cc1)c1ccc(C)cc1 (stereo not given) | 10.9 µg/mL (≈ 29.8 µM) | – | inhibition in vivo at 300 mg/kg (Mus musculus [1]): 69% |
| CCCCN[S+]([O-])(=NC(=O)Nc1ccc(Cl)cc1)c1ccc(C)cc1 (stereo not given) | 0.4 µg/mL (≈ 1.05 µM) | – | inhibition in vivo at 150 mg/kg (Mus musculus [2]): 88% |
| CN[S+]([O-])(=NC(=O)N(C)c1ccc(Cl)cc1)c1ccc(C)cc1 (stereo not given) | > 20 µg/mL | – | inhibition in vivo at 150 mg/kg (Mus musculus [2]): 91% |
| Cc1ccc([S+]([O-])(=NC(=O)Nc2ccc(Cl)cc2)NCCCO)cc1 (stereo not given) | > 20 µg/mL | 89% | – |
| Cc1ccc([S+]([O-])(=NC(=O)Nc2ccc(Cl)cc2)N(C)C)cc1 (stereo not given) | > 20 µg/mL | 63% | – |
| CN[S+]([O-])(=NC(=O)Nc1ccc(Cl)cc1)c1ccc2c(c1)CCC2 (stereo not given) | 10.8 µg/mL (≈ 29.7 µM) | – | inhibition in vivo at 150 mg/kg (Mus musculus [2]): 75% |
| O=C(Nc1ccc(Cl)cc1)NS(=O)(=O)c1ccc2c(c1)CCC2 [SULOFENUR] | – | – | Activity (Mus musculus [4]): 0.37 µM; inhibition in vivo at 150 mg/kg (Mus musculus [2]): 91% |
| COC(=O)c1ccc([S+](N)([O-])=NC(=O)Nc2ccc(Cl)cc2)cc1 (stereo not given) | > 20 µg/mL | 0% | – |
| N[S+]([O-])(=NC(=O)Nc1ccc(Cl)cc1)c1ccc2c(c1)CCC2 (stereo not given) | > 20 µg/mL | – | Activity [5]: < 0.15 µM; inhibition in vivo at 150 mg/kg (Mus musculus [6]): 86% |
| Cc1ccc([S+](N)([O-])=NC(=O)Nc2ccc(Cl)cc2)cc1 (stereo in doubt; 14) | > 20 µg/mL | – | Activity [5]: < 0.2 µM; inhibition in vivo at 300 mg/kg (Mus musculus [1]): 89%; inhibition in vivo at 300 mg/kg (Mus musculus [7]): 98%; inhibition in vivo at 150 mg/kg (Mus musculus [6]): 92%; inhibition in vivo at 50 mg/kg (Mus musculus [8]): 95% |
| Cc1ccc([S+](N)([O-])=NC(=O)Nc2ccc(Cl)cc2)cc1C (stereo not given) | > 20 µg/mL | – | inhibition in vivo at 4 mg/kg (Mus musculus [9]): 97% |
| CN[S+]([O-])(=NC(=O)Nc1ccc(Cl)cc1)c1ccc(C)cc1 (stereo not given) | > 20 µg/mL | – | Activity [5]: 1.2 µM; inhibition in vivo at 150 mg/kg (Mus musculus [10]): 93% |
| CCc1ccc([S+](N)([O-])=NC(=O)Nc2ccc(Cl)cc2)cc1 (stereo not given) | > 20 µg/mL | – | inhibition in vivo at 25 mg/kg (Mus musculus [11]): 91% |
| COc1ccc(NC(=O)N=[S+](N)([O-])c2ccc(C)cc2)cc1 (stereo not given) | > 20 µg/mL | 0% | – |
| CCCC[S+]([O-])(=NC(=O)Nc1ccc(Cl)cc1)NC (stereo not given) | > 20 µg/mL | – | inhibition in vivo at 300 mg/kg (Mus musculus [7]): 7% |
| Cc1cc([S+](N)([O-])=NC(=O)Nc2ccc(Cl)cc2)cc(C)c1Cl (stereo not given) | 6.2 µg/mL (≈ 16.7 µM) | 0% | – |
| Cc1cc([S+](N)([O-])=NC(=O)Nc2ccc(Cl)cc2)cc(C)c1C (stereo not given) | 12.7 µg/mL (≈ 36.1 µM) | – | inhibition in vivo at 19 mg/kg (Mus musculus [12]): 95% |
| N[S+]([O-])(=NC(=O)Nc1ccc(Cl)cc1)c1ccc(Cl)cc1 (stereo not given) | 12.3 µg/mL (≈ 35.7 µM) | – | inhibition in vivo at 50 mg/kg (Mus musculus [8]): 80% |
| Cc1ccc([S+](N)([O-])=NC(=O)Nc2ccc(Cl)c(Cl)c2)cc1 (stereo not given) | > 20 µg/mL | 14% | – |
| N[S+]([O-])(=NC(=O)Nc1ccc(Cl)cc1)c1ccc(C(F)(F)F)cc1 (stereo not given) | 15.2 µg/mL (≈ 40.2 µM) | – | Lethality (Mus musculus [13]): 100%; inhibition (Mus musculus [14]): Toxic |
| CN[S+]([O-])(=NC(=O)Nc1ccc(Cl)cc1)c1ccc(C)c(C)c1 (stereo not given) | 16.2 µg/mL (≈ 46 µM) | – | inhibition in vivo at 25 mg/kg (Mus musculus [15]): 98% |
| N[S+]([O-])(=NC(=O)Nc1ccc(Cl)cc1)c1ccc(C(=O)O)cc1 (stereo not given) | – | – | inhibition in vivo at 243 mg/kg (Mus musculus [16]): 0% |
| CC(=O)N[S+]([O-])(=NC(=O)Nc1ccc(Cl)cc1)c1ccc(C)cc1 (stereo not given) | > 20 µg/mL | 84% | – |
| Cc1ccc([S+]([O-])(=NC(=O)Nc2ccc(Cl)cc2)NCCO)cc1 (stereo not given) | > 20 µg/mL | – | inhibition in vivo at 300 mg/kg (Mus musculus [1]): 60% |
| Cc1ccc([S+](N)([O-])=NC(=O)Nc2ccc(OCc3ccccc3)cc2)cc1 (stereo not given) | > 20 µg/mL | 5% | – |
| CCCCN(C(C)=O)[S+]([O-])(=NC(=O)N(C(C)=O)c1ccc(Cl)cc1)c1ccc(C)cc1 (stereo not given) | 2.9 µg/mL (≈ 6.25 µM) | 10% | – |
| CC(C)(C)c1ccc([S+](N)([O-])=NC(=O)Nc2ccc(Cl)cc2)cc1 (stereo not given) | 1.7 µg/mL (≈ 4.65 µM) | 11% | – |
